In the library only some 6.1% were active in any assay of this set; here they are far more common.
hDAT+cocaine: changed hDAT dopamine uptake under cocaine IC80, either direction, primary screen, cocaine antagonist project, cell-based, LLC-PK1 hDAT, [14C]-dopamine uptake, MLSMR. Sodium-dependent dopamine transporter (Homo sapiens), Q01959. LLC-PK1 hDAT cells, [14C]-dopamine uptake with cocaine IC80; actives deviate in either direction. B-score at 10 µM. hit rate 1.3% among 110,000;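 active means Z score or B-score, a plate-position-corrected score, falls beyond the plate's 99.7% confidence bounds, in either direction; inactive means both scores lie inside the 99.7% bounds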
Target sequence (Q01959 whole entry, looked up): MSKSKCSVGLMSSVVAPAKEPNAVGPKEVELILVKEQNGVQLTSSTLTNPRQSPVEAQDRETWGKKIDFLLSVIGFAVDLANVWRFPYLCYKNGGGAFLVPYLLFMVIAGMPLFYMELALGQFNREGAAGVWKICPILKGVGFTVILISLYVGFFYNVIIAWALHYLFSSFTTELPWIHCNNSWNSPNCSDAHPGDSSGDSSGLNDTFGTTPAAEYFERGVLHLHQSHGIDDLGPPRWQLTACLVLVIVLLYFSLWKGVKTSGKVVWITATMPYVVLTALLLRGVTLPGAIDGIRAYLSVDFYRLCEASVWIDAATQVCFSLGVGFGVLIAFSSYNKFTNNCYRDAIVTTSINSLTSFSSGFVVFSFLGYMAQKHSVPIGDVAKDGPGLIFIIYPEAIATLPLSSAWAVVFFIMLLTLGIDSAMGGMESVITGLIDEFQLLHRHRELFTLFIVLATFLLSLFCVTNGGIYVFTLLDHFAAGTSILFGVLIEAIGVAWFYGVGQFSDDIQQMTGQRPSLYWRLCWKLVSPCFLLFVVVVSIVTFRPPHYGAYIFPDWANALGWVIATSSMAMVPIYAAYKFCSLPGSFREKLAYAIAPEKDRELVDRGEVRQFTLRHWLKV
WT yeast gro inh: growth inhibition of WT strain, primary screen, mitochondrial fusion inhibitor project, WT and mutant strains, chemical genetic; inhibition, % at 10 µM; mitochondrial fusion phenotypic screen; hit rate 2.1% among 190,000; in the data active means inhibition above about 58%; tested in S. cerevisiae
Measles CPE: compounds protecting cells from measles virus cytopathic effect, primary screen, measles RdRp inhibitor project, single point, MLSMR library, absorbance; Measles virus-infected cells, CPE protection; protection (pct of control), % at 4 µM; hit rate 1.5% among 140,000; in the data active means protection mostly above about 24%, no sharp cut-off; inactive means mostly below about 26%
BB579 growth dn: growth inhibitors of yeast BB579 in restrictive medium, primary screen, yeast lifespan-shortening project, S. cerevisiae; OD615, 48 h; AID 804, 2007; hit rate 0.51% among 140,000; inhibition, % at 10 µM;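 active means inhibition above a set limit, 3 SD over the mean compound inhibition, cut at about 44% in these data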
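Assay system: S. cerevisiae DeaD strain BB579 yeast. Medium: CSMM-D restrictive synthetic medium containing dextrose (glucose). Times: 4 h cell preincubation, 48 h compound exposure, 30 °C humidified. Signal: OD615 turbidity measurement. Benchmarks: positive control amphotericin B 10 µg/mL.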
RAM network inh: inhibitors of the yeast RAM network, primary screen, dse1pr::URA3 reporter, 5-FOA selection | inhibition, % at 50 µM | hit rate 1.8% among 190,000 | S. cerevisiae dse1pr::URA3 reporter, 5-FOA growth OD615, 2 d; analog-sensitive cbk1-as2 kinase mutant strain | AID 868, 2007;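 active means inhibition above a set limit, 3 SD over mean compound inhibition, cut at about 8.4% in these data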;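 further: inhibition rescues growth on 5-FOA so higher OD means more RAM inhibition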
Yeast lifespan up: compounds extending yeast replicative lifespan, primary screen, S. cerevisiae, OD615; S. cerevisiae growth with nicotinamide; deaD strain in restrictive glucose medium; inhibition of the nicotinamide effect, % at 10 µM; hit rate 0.68% among 130,000; AID 775, 2007;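 active means inhibition above a set limit, placed 3 SD over the median of all compounds, cut at about 26% in these data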
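Buffer or medium: CSMM-D glucose medium, restrictive; test system: modified budding yeast, DeaD strain; compound: single dose 10 µM compound, 0.25% DMSO; schedule: culture preincubation 4 h, compound exposure 48 h, both 30 °C; detection: optical density (absorbance) at 615 nm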
Numbers stand for hits; - = inactive; . = no result shown.

SMILES	hDAT+cocaine	WT yeast gro inh	Measles CPE	BB579 growth dn	RAM network inh	Yeast lifespan up
Cn1c(C(=O)N2CCN(c3ccc([N+](=O)[O-])cc3)CC2)cc2c(=O)[nH]c3ccccc3c21	.	-	.	.	-	.
CCOC(=O)c1c(NC(=O)CSc2nnc(C)s2)sc2c1CCC(C)C2 (stereo unspecified)	-	-	-	-	8.9	.
O=C1NCCCC2c3c(cc(Br)c(O)c3Br)OC12N1CCOCC1 (stereo unspecified)	-	-	-	-	-	-
C=CCc1ccc(OCCOCCOc2ccccc2[N+](=O)[O-])c(OC)c1	-	-	-	-	-	-
Cc1csc(NC(=O)CCc2c(C)nc3cc(-c4ccc(Cl)cc4)nn3c2C)n1	.	-	-	-	-	-
Cc1cc(=O)oc2cc(OCCSc3nnc(-c4ccccc4)o3)ccc12	.	-	-	-	11	-
O=C(c1cnn2c(C(F)(F)F)cc(-c3ccco3)nc12)N1CCCc2ccccc21	1.9	-	-	-	-	-
O=C(COC(=O)CCSc1ccccc1)NCc1ccccc1Cl	.	-	75	-	-	-
CCOC(=O)CN(C(=O)CSc1nnc(-c2cccc(OC)c2)o1)c1ccc(F)cc1	-	-	-	-	-	-
COc1ccc(O)c(C(=O)CC(=O)c2ccc(F)cc2)c1	-	-	-	-	-	-
OC(CSc1c(Cl)cccc1Cl)CN1CCN(c2ccccc2F)CC1 (stereo unspecified)	-	66	-	-	-	-
CC(=O)Nc1ccc(S(=O)(=O)NC2(C(F)(F)F)NC(=O)N(C3CCCCC3)C2=O)cc1 (stereo unspecified)	-	-	-	-	-	-
CCOC(=O)c1sc(NC(=O)c2cccc(S(=O)(=O)N(CC)CC)c2)cc1C	-	-	-	-	10	-
Cc1ccccc1Cn1c2ccccc2c2cnn(CC(=O)N3CCN(c4ccccc4)CC3)c(=O)c21	-	-	-	-	-	-
Fc1ccccc1Nc1nc2c(s1)CCc1ccccc1-2	.	64	-	-	-	-
O=C(CSc1nnc(-c2c[nH]c3ccccc23)o1)N(Cc1ccccc1)c1ccc(F)cc1	-	59	-	-	-	-
NS(=O)(=O)c1ccc(CCNC(=O)Nc2ccc(Cl)c(Cl)c2)cc1	-	-	-	-	11	-
Cc1ccc(S(=O)(=O)N(CC(=O)Nc2cccc(N(C)S(C)(=O)=O)c2)c2ccc(Cl)c(Cl)c2)cc1	-	-	-	-	-	-
Cc1ccccc1C(=O)NNC(=O)CCC(=O)Nc1cccc(Cl)c1C	.	-	-	-	-	-
Cc1cc(N2C(=O)C(O)=C(C(=O)c3cccs3)C2c2cccc(O)c2)no1 (stereo unspecified)	-	-	-	-	-	-
Cc1cccc(/C(N)=N/OC(=O)N2c3ccccc3Sc3ccccc32)c1	-	66.7	-	-	-	-
CC(=O)Nc1ccc(N2C(=O)CSC2c2cccc([N+](=O)[O-])c2)cc1 (stereo unspecified)	.	-	.	.	-	.
CCOC(=O)N1CCC(Nc2nc3ccccc3n3nnnc23)CC1	.	-	34	-	-	-
CCOC(=O)c1c(NC(=O)CSc2nnc(N)s2)sc(C)c1-c1ccc(C)cc1	.	78.0	-	-	-	-
COc1ccc(CNc2ccc(-c3ccccc3OC)nn2)cc1	3.2	-	-	-	-	-
SMILES	hDAT+cocaine	WT yeast gro inh	Measles CPE	BB579 growth dn	RAM network inh	Yeast lifespan up
O=C(CSCc1cccc(Cl)c1)Nc1ccccc1-c1ccccc1	.	64.0	-	-	-	-
CCOCCCn1c(=S)[nH]c2cc(C(=O)NCCN(CC)CC)ccc2c1=O	-	-	34	-	-	-
CCOC(=O)c1cc(-c2ccc3c(c2)OCO3)nc2onc(C)c12	-	78.2	-	-	-	-
COCc1nnc(SCC(=O)Nc2cccc(Cl)c2C)n1-c1ccccc1	-	-	-	-	-	-
COc1ccc(N2CCN(C(=O)CSc3nnc(NC(=O)C4CC4)s3)CC2)cc1	.	-	.	.	-	.
CC12CCC(C(=O)N(Cc3ccccc3)Cc3ccccc3)(OC1=O)C2(C)C (stereo unspecified)	-	79	-	-	-	-
Cc1cc(NC(=O)CSc2ccc(-c3nc4cc(C)c(C)cc4[nH]3)cn2)no1	-	-	-	-	10	-
Cc1cccc(OCC(=O)NCC(=O)N/N=C/c2ccc([N+](=O)[O-])cc2)c1	.	-	.	.	-	.
CCc1ccc(C(=O)COC(=O)[C@@H](NC(N)=O)[C@@H](C)CC)cc1	.	-	.	.	-	.
COc1ccc2c(c1)C(C)=CC(C)(C)N2C(=O)CSc1nnc(-c2ccc(C)cc2)o1	-	-	-	-	-	-
CN(C)c1nc(OCCOC(=O)COc2ccc(Cl)cc2Cl)nc(N(C)C)n1	-	-	-	-	-	-
c1ccc2c(c1)nc(CN1CCOCC1)n1c3ccccc3nc21	-	81	-	-	-	-
O=C1c2ccccc2C(=O)N1Cc1ccco1	-	-	-	44	-	-
COc1ccc(N2CCN(C(=O)CSc3nnc(COc4cccc5cccnc45)o3)CC2)cc1	-	-	-	-	-	-
O=C(CNCc1ccco1)Nc1ccc(Oc2ccccc2)cc1	.	-	.	.	-	.
Cc1c(O)c(S(=O)c2ccccc2)c(=O)n(-c2ccccc2)c1-c1ccccc1 (stereo unspecified)	.	-	-	-	-	60.9
CCCCCC(=O)NC(NC(=S)NC1CCS(=O)(=O)C1)C(Cl)(Cl)Cl (stereo unspecified)	-2.97	-	-	-	-	.
COc1ccc(N)c2c1C(=O)c1ccccc1C2=O	.	-	-	71	-	-
O=C(Nc1cccc(F)c1)N1CCCC(CNS(=O)(=O)Cc2ccccc2)C1 (stereo unspecified)	.	-	.	.	-	.
CN(C)S(=O)(=O)c1cccc(NC(=O)COC(=O)c2ccc(Br)o2)c1	-	-	-	-	-	-
CCC(C)Sc1nc2ccccc2n1CC(=O)O (stereo unspecified)	-	-	-	-	-	-
Cc1ccc(N(CC(=O)N2CCc3ccccc32)S(=O)(=O)c2cccs2)cc1	-	-	-	-	-	-
Cc1ccc(/C=C/C(=O)c2cc(Br)ccc2OC(=O)c2ccco2)cc1	-	-	-	-	11.0	-
COc1ccc(NCc2nc3ccccc3n2CCOc2ccccc2)cc1	-	-	-	-	-	55.8
COc1ccc(N(CC(=O)Nc2cccc(C(C)=O)c2)S(C)(=O)=O)cc1OC	-	-	92.5	-	-	-
CN(C)C1(CNC(=S)Nc2ccccc2C(F)(F)F)CCCCC1	.	-	.	.	-	.
CCc1ccccc1N1CC23C=CC(O2)C(C(=O)OC)C3C1=O (stereo unspecified)	-	-	-	-	-	-
COc1ccc(NC(=O)Cn2c(=O)n(CC3CCCO3)c(=O)c3ccccc32)c(OC)c1 (stereo unspecified)	.	-	.	.	-	.
